Values after ≈ are worked out from the molar mass of the structure shown.
Legend:
[1] = target: T1, Toll-like receptor 7 (Homo sapiens, UniProt Q9NYK1); experiment: Agonist activity at human TLR7 expressed in HEK293 cells by NFkappaB SEAP reporter gene assay; format: cell-based
T1 sequence (Q9NYK1 whole entry): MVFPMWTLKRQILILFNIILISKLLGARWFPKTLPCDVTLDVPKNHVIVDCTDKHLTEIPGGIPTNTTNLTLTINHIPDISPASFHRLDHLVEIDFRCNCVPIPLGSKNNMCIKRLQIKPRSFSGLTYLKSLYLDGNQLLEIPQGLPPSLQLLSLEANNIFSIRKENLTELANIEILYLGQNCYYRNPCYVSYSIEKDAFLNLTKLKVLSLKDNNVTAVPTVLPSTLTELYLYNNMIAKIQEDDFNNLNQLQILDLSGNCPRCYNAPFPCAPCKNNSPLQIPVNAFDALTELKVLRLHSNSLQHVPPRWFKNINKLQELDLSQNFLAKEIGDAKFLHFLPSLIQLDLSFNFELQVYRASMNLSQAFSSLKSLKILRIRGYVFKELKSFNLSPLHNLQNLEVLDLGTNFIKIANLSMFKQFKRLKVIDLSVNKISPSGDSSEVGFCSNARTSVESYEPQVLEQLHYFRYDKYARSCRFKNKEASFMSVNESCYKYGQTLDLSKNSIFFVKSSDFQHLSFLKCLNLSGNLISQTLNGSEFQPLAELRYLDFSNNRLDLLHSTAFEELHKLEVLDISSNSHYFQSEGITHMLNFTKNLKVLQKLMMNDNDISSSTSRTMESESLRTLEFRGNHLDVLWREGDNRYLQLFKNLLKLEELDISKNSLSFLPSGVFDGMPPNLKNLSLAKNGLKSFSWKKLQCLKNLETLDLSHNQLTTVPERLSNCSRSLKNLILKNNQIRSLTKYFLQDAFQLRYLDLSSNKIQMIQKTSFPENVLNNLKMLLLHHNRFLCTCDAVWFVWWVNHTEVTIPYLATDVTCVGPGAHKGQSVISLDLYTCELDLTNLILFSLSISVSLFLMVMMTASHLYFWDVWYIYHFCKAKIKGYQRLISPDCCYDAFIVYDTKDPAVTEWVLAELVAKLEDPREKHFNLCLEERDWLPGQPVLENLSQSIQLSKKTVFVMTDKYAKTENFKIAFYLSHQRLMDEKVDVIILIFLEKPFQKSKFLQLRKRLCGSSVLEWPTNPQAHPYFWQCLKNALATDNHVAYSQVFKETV
Procedure, shortened: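 HEK293 cells stably transfected with human TLR7 plus an NF-κB-driven SEAP reporter. EC50 taken from reporter read-out, given as the mean of two independent experiments.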

[2] = Aqueous solubility in pH 7.4 buffer; format: physicochemical
Procedure, shortened: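 Solubility measured in pH 7.4 buffer.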

[3] = Antitumor activity against mouse HM1 cells xenografted in B6C3F1 mouse assessed as inhibition of lung metastasis at 10 mg/kg, iv administered biweekly starting on day 1 post tumor xenografting measured on day 35 post tumor xenografting; format: functional; conditions: in the assay text read “starting on day 11 post” for “starting on day 1 post”
Procedure, shortened: (§1)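 HM-1 ovarian cancer cells injected subcutaneously into B6C3F1 mice on day 0. Primary tumor surgically removed under isoflurane on day 10. Compound given intravenously twice weekly from day 11. Lung metastases counted on day 35 and expressed as % inhibition. Six mice per group, mean ± SD. Significance versus vehicle by Wilcoxon test.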

[4] = test system: Mus musculus; experiment: Increase in IFN level in Balb/c mouse plasma at 10 mg/kg, iv measured after 6 hrs post dose by L929 cells and VSV based bioassay; format: functional
Procedure, shortened: (§2)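 Female Balb/c mice were given a single intravenous dose of test compound. Plasma interferon was sampled 6 h post dose and quantified by a bioassay using L929 cells challenged with vesicular stomatitis virus, with values reported in IU/mL.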

[5] = target: T2, Toll-like receptor 7 (Mus musculus, UniProt P58681); experiment: Agonist activity at mouse TLR7
T2 sequence (P58681 whole entry): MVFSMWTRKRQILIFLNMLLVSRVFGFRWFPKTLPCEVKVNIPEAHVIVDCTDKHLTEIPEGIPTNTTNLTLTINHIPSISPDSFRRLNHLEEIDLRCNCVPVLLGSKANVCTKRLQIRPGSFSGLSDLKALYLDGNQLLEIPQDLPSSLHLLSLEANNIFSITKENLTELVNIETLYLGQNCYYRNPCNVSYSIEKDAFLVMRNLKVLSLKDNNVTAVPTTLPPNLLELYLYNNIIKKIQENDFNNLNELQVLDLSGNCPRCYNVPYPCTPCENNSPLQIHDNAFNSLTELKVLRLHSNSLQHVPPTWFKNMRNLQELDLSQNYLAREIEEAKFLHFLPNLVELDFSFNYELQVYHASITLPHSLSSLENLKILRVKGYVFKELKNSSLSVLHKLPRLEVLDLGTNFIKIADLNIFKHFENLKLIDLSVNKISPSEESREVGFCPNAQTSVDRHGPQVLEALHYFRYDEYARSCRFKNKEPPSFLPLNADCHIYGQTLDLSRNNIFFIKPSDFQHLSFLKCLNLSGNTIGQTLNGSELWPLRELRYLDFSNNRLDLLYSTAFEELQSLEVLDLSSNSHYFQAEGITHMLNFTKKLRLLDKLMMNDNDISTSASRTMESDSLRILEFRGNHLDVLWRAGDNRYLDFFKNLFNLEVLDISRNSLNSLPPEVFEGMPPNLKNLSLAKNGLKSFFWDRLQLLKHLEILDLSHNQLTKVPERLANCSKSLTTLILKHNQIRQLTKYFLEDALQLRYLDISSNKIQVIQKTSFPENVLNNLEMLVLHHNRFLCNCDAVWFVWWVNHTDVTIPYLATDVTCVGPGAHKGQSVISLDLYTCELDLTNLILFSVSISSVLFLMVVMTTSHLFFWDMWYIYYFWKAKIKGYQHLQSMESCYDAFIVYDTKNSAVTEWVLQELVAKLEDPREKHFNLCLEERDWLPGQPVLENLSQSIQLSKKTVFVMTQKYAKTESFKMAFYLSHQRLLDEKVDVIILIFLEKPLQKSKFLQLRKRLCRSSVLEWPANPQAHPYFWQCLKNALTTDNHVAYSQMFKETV

[6] = Antitumor activity against mouse HM1 cells xenografted in B6C3F1 mouse assessed as inhibition of lung metastasis at 1 mg/kg, iv administered biweekly starting on day 1 post tumor xenografting measured on day 35 post tumor xenografting; format: functional; conditions: in the assay text read “starting on day 11 post” for “starting on day 1 post”; procedure, shortened: as §1
[7] = Antitumor activity against mouse HM1 cells xenografted in B6C3F1 mouse assessed as inhibition of lung metastasis at 0.1 mg/kg, iv administered biweekly starting on day 1 post tumor xenografting measured on day 35 post tumor xenografting; format: functional; conditions: in the assay text read “starting on day 11 post” for “starting on day 1 post”; procedure, shortened: as §1
[8] = Antitumor activity against mouse HM1 cells xenografted in B6C3F1 mouse assessed as inhibition of lung metastasis at 1 mg/kg, iv administered biweekly starting on day 11 post tumor xenografting measured on day 35 post tumor xenografting
[9] = target: T3, Toll-like receptor 7 (Homo sapiens) (UniProt Q9NYK1); experiment: Potency index, ratio of EC50 of 852A to EC50 of test compound for human TLR7 expressed in HEK293 cells by NFkappaB SEAP reporter gene assay; format: cell-based
T3 sequence (whole entry): T1 sequence (Q9NYK1 whole entry)

[10] = Volume of distribution at steady state in Balb/c mouse at 1 mg/kg, iv; format: ADME, organism-based; set-up: dose 1 mg/kg, route intravenous; conditions: in vivo, read-out: Vdss
Procedure, shortened: (§3)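 Female Balb/c mice dosed intravenously at 1 mg/kg. Vdss and T1/2 calculated from this PK study.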

[11] = Potency index, ratio of antitumor activity of 852A to test compound against mouse HM1 cells xenografted in B6C3F1 mouse; format: functional
[12] = Half life in Balb/c mouse at 1 mg/kg, iv; format: ADME, organism-based; set-up: dose 1 mg/kg, route intravenous; conditions: in vivo; procedure, shortened: as §3
[13] = test system: Mus musculus; experiment: Increase in IFN level in Balb/c mouse plasma at 1 mg/kg, iv measured after 6 hrs post dose by L929 cells and VSV based bioassay; format: functional; procedure, shortened: as §2

Structure (SMILES)	EC50 [1] [nM]	solubility [2] [µg/mL]	further results
CCCCNc1nc(N)c2[nH]c(=O)n(Cc3ccc(OCCNC)nc3)c2n1	166	–	–
CCCCNc1nc(N)c2nc(O)n(Cc3ccc(C)nc3)c2n1	32	< 1	–
CCCCNc1nc(N)c2[nH]c(=O)n(Cc3ccc(OCCCN(C)C)nc3)c2n1	–	288 (≈ 695 µM)	–
CCCCNc1nc(N)c2[nH]c(=O)n(Cc3ccc(N4CCNCC4)nc3)c2n1	48.5	63 (≈ 158 µM)	–
CCCCNc1nc(N)c2[nH]c(=O)n(Cc3ccc(N4CCN(C)CC4)nc3)c2n1	5.4	7 (≈ 17 µM)	–
CCc1nc2c(N)nc3ccccc3c2n1CCCCNS(C)(=O)=O [CPG-52852]	2660	–	inhibition in vivo at 10 mg/kg [3]: 55%; Activity [4]: 19 IU/ml; EC50 [5]: 6220 nM; inhibition in vivo at 1 mg/kg [6]: 6%
CCCCNc1nc(N)c2[nH]c(=O)n(Cc3ccc(N(C)CCCN(C)C)nc3)c2n1	72.8	725 (≈ 1700 µM)	–
CCCCNc1nc(N)c2[nH]c(=O)n(Cc3ccc(OCCN4CCOCC4)nc3)c2n1	50.2	34 (≈ 76.8 µM)	–
CCCCNc1nc(N)c2[nH]c(=O)n(Cc3ccc(N4CCC(N(C)C)CC4)nc3)c2n1	9.4	71 (≈ 162 µM)	–
CCCCNc1nc(N)c2[nH]c(=O)n(Cc3cccc(CN4CCCCC4)c3)c2n1	30.1	–	–
CCCCNc1nc(N)c2nc(O)n(Cc3ccc(OC)nc3)c2n1	28.1	< 1	–
CCCCNc1nc(N)c2nc(O)n(Cc3ccc(C)cc3)c2n1	166	< 1	–
CCCCNc1nc(N)c2[nH]c(=O)n(Cc3ccc(OCCCCN(C)C)nc3)c2n1	15.2	350 (≈ 817 µM)	–
CCCCNc1nc(N)c2[nH]c(=O)n(Cc3ccc(OCCN(C)C)nc3)c2n1	7.2	372 (≈ 929 µM)	inhibition in vivo at 0.1 mg/kg [7]: 78%; inhibition in vivo at 1 mg/kg [8]: 100%; Ratio EC50 [9]: 370; Vd [10]: 6.6 L/kg; EC50 [5]: 4.6 nM; Ratio [11]: >100; half-life [12]: 1.3 h; Activity [13]: 840 IU/ml
CCCCNc1nc(N)c2[nH]c(=O)n(Cc3ccc(CN(C)C)cc3)c2n1	9.3	98 (≈ 265 µM)	–
CCCCNc1nc(N)c2[nH]c(=O)n(Cc3ccc(CN4CCCCC4)cc3)c2n1	7.6	19 (≈ 46.4 µM)	–
CCCCNc1nc(N)c2[nH]c(=O)n(Cc3cccc(CN4CCN(C)CC4)c3)c2n1	130	–	–
CCCCNc1nc(N)c2[nH]c(=O)n(Cc3ccc(N4CCC(N(C)C)C4)nc3)c2n1 (configuration not stated)	7.4	53 (≈ 125 µM)	–
CCCCNc1nc(N)c2[nH]c(=O)n(Cc3ccc(CN4CCOCC4)cc3)c2n1	58	8 (≈ 19.4 µM)	–
CCCCNc1nc(N)c2[nH]c(=O)n(Cc3ccc(CN4CCN(C)CC4)cc3)c2n1	7	108 (≈ 254 µM)	–

Reference: ChEMBL document CHEMBL2311334, “Synthesis and evaluation of 8-oxoadenine derivatives as potent Toll-like receptor 7 agonists with high water solubility” (Bioorg Med Chem Lett, 2013)
